According to ChEMBL document CHEMBL1152631, “Design, synthesis, and preliminary studies of the activity of novel derivatives of N-cinnamoyl-L-aspartic acid as inhibitors of aminopeptidase N/CD13” (Bioorg Med Chem, 2009):

Assays:
[1] = target: T1, Aminopeptidase N (Sus scrofa, UniProt P15145); assay: Inhibition of porcine kidney microsome APN assessed as L-Leu-p-nitroanilide hydrolysis
T1 sequence (P15145 whole entry): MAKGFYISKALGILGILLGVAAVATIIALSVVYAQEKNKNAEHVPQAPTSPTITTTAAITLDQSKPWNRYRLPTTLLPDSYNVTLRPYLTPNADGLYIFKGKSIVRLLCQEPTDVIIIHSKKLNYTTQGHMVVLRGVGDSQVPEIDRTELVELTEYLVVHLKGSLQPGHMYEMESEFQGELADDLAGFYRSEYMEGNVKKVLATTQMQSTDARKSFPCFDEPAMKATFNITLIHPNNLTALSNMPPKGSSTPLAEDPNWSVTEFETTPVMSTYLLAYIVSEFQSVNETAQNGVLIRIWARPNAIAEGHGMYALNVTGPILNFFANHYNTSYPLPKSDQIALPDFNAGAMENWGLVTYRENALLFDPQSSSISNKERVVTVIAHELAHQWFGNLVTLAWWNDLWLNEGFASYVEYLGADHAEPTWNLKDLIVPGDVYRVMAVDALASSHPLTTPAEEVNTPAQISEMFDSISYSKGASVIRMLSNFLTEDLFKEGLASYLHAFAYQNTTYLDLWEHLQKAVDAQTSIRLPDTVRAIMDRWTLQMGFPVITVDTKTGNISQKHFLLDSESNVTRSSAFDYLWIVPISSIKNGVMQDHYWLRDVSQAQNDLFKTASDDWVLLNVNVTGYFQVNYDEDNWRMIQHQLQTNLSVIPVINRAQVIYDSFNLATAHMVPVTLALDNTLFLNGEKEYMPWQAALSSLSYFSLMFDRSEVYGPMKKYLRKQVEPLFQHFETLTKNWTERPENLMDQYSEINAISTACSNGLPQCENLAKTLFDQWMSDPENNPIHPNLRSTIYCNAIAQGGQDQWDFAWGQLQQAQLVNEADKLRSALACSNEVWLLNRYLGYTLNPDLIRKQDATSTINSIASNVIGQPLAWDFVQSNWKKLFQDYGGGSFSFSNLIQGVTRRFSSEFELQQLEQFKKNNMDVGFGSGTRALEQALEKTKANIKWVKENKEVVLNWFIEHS
In short: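 Porcine kidney microsomal aminopeptidase, 4 mg/ml final, in PBS pH 7.2 at 37 °C. Inhibitor solutions made in assay buffer and adjusted to pH 7.5, preincubated with enzyme 30 min at room temperature.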

[2] = target: 72 kDa type IV collagenase (Homo sapiens, UniProt P08253); assay: Inhibition of MMP2
In short: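 Gelatinase A (MMP-2) with synthetic substrate and inhibitor in sodium borate (50 mmol/l, pH 8.5), incubated 30 min at 37 °C. Then 0.03% TNBS added for a further 20 min and absorbance read at 450 nm.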

[3] = tested on: HL-60; assay: Antiproliferative activity against human HL60 cells after 48 hrs by MTT assay; assay type: functional, cell-based; details: HL-60, 48 h
In short: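 HL-60 cells kept in RPMI1640 with 10% FBS at 37 °C, 5% CO2. Seeded 10,000 cells per well, grown 4 h, then exposed to 1600, 800, 400, 200 or 100 µg/ml for 48 h. Added 0.5% MTT, incubated 4 h, dissolved formazan in DMSO and read OD at 570 nm. Mean and SE of five independent experiments.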

Chain of 72 kDa type IV collagenase (P08253 whole entry): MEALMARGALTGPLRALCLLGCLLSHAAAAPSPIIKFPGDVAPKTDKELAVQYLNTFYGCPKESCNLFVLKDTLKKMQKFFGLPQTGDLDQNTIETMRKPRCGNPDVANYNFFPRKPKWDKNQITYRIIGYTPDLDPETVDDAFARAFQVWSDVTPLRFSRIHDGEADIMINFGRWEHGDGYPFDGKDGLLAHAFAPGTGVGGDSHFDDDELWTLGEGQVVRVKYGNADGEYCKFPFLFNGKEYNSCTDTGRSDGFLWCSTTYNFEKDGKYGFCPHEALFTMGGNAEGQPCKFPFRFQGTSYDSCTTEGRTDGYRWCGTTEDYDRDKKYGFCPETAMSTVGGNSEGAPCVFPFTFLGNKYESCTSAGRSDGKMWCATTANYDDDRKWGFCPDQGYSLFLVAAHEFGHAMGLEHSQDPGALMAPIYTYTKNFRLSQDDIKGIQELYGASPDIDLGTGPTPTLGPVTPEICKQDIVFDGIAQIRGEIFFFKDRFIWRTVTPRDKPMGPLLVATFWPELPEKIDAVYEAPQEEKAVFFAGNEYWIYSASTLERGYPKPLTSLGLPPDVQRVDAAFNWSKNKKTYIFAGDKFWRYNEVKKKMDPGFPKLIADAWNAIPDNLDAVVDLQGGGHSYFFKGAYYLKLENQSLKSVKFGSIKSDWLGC

Row | SMILES | IC50 [1] [µM] | IC50 [2] [µM] | IC50 [3] [µM]
1 | O=C(/C=C/c1ccccc1)N[C@H](CC(=O)Nc1cccc(Cl)c1)C(=O)O | 719 | – | –
2 | O=C(/C=C/c1ccccc1)N[C@H](CC(=O)Nc1cccc2ccccc12)C(=O)NO | 2050 | – | –
3 | O=C(/C=C/c1ccccc1)N[C@H](CC(=O)Nc1ccc(Cl)cc1)C(=O)O | 349 | – | –
4 | O=C(/C=C/c1ccccc1)N[C@H](CC(=O)Nc1ccccc1Cl)C(=O)O | 263 | – | –
5 | CCCCCCCCCCCCNC(=O)C[C@@H](NC(=O)/C=C/c1ccccc1)C(=O)NO | 438 | > 1000 | –
6 | O=C(/C=C/c1ccccc1)N[C@H](CC(=O)Nc1cccc([N+](=O)[O-])c1)C(=O)NO | 1440 | > 1000 | –
7 | CCCCCCCCCCCCNC(=O)C[C@@H](NC(=O)/C=C/c1ccccc1)C(=O)O | 962 | – | –
8 | O=C(/C=C/c1ccccc1)N[C@H](CC(=O)Nc1cccc(Cl)c1)C(=O)NO | 1210 | > 1000 | –
9 | CC(C)NC(=O)C[C@@H](NC(=O)/C=C/c1ccccc1)C(=O)O | 2200 | – | –
10 | O=C(/C=C/c1ccccc1)N[C@H](CC(=O)Nc1cccc([N+](=O)[O-])c1)C(=O)O | 1780 | > 1000 | –
11 | O=C(/C=C/c1ccccc1)N[C@H](CC(=O)Nc1ccc([N+](=O)[O-])cc1)C(=O)O | 273 | – | –
12 | O=C(/C=C/c1ccccc1)N[C@H](CC(=O)Nc1cccc2ccccc12)C(=O)O | 739 | > 1000 | –
13 | CCCNC(=O)C[C@@H](NC(=O)/C=C/c1ccccc1)C(=O)O | 9110 | – | –
14 | CC(C)C[C@H](NC(=O)[C@@H](O)[C@H](N)Cc1ccccc1)C(=O)O [UBENIMEX] | – | – | 920

The remaining lines, values ahead:

Row | IC50 [1] [µM] | IC50 [2] [µM] | IC50 [3] [µM] | SMILES
15 | 36 | 131 | – | CCCNC(=O)C[C@@H](NC(=O)/C=C/c1ccccc1)C(=O)NO
16 | 189 | – | – | O=C(/C=C/c1ccccc1)N[C@H](CC(=O)Nc1ccc([N+](=O)[O-])cc1)C(=O)NO
17 | 65.9 | – | – | CC(C)NC(=O)C[C@@H](NC(=O)/C=C/c1ccccc1)C(=O)NO
18 | 18.5 | – | – | CCCCCCCCNC(=O)C[C@@H](NC(=O)/C=C/c1ccccc1)C(=O)NO
19 | 115 | – | – | O=C(/C=C/c1ccccc1)N[C@H](CC(=O)Nc1ccccc1)C(=O)NO
20 | 65.1 | – | – | O=C(/C=C/c1ccccc1)N[C@H](CC(=O)NCc1ccccc1)C(=O)NO
21 | 204 | – | – | CCCCCNC(=O)C[C@@H](NC(=O)/C=C/c1ccccc1)C(=O)O
22 | 18.1 | 179 | – | CCCCCCNC(=O)C[C@@H](NC(=O)/C=C/c1ccccc1)C(=O)NO
23 | 86.6 | > 1000 | – | O=C(/C=C/c1ccccc1)N[C@H](CC(=O)Nc1ccccc1Cl)C(=O)NO
24 | 190 | – | – | CCCCNC(=O)C[C@@H](NC(=O)/C=C/c1ccccc1)C(=O)O
25 | 192 | 197 | – | O=C(/C=C/c1ccccc1)N[C@H](CC(=O)Nc1ccc(Cl)cc1)C(=O)NO
26 | 11.1 | 232 | 780 | CCCCNC(=O)C[C@@H](NC(=O)/C=C/c1ccccc1)C(=O)NO
27 | 17.4 | 197 | – | CCCCCNC(=O)C[C@@H](NC(=O)/C=C/c1ccccc1)C(=O)NO
28 | 207 | – | – | O=C(/C=C/c1ccccc1)N[C@H](CC(=O)NCc1ccccc1)C(=O)O
29 | 232 | > 1000 | – | CCCCCCCCNC(=O)C[C@@H](NC(=O)/C=C/c1ccccc1)C(=O)O
30 | 232 | > 1000 | – | O=C(/C=C/c1ccccc1)N[C@H](CC(=O)Nc1ccccc1)C(=O)O
